Legend:
[1] = target: T1, Tyrosine-protein kinase TXK (Homo sapiens) (UniProt P42681); experiment: Inhibition of TXK (unknown origin) at 0.45 uM relative to control
T1 sequence (whole entry): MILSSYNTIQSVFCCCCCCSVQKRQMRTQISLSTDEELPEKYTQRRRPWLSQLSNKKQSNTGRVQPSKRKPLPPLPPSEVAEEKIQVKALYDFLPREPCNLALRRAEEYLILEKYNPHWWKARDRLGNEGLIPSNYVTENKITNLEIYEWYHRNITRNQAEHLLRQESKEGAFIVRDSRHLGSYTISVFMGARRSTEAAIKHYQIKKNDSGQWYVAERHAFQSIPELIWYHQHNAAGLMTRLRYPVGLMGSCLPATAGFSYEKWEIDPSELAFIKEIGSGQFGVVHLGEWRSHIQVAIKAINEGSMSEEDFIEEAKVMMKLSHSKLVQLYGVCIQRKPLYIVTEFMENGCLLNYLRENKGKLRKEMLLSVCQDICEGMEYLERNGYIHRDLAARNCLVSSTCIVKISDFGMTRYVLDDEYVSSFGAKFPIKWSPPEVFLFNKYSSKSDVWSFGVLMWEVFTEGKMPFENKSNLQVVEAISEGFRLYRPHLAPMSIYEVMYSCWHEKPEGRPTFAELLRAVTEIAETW

[2] = target: Maternal embryonic leucine zipper kinase (Homo sapiens) (UniProt Q14680); experiment: Inhibition of MELK (unknown origin) at 0.19 uM relative to control
[3] = target: Receptor-type tyrosine-protein kinase FLT3 (Homo sapiens) (UniProt P36888); experiment: Inhibition of FLT3 (unknown origin) at 0.19 uM relative to control
Receptor-type tyrosine-protein kinase FLT3 (Homo sapiens), sequence (P36888 whole entry): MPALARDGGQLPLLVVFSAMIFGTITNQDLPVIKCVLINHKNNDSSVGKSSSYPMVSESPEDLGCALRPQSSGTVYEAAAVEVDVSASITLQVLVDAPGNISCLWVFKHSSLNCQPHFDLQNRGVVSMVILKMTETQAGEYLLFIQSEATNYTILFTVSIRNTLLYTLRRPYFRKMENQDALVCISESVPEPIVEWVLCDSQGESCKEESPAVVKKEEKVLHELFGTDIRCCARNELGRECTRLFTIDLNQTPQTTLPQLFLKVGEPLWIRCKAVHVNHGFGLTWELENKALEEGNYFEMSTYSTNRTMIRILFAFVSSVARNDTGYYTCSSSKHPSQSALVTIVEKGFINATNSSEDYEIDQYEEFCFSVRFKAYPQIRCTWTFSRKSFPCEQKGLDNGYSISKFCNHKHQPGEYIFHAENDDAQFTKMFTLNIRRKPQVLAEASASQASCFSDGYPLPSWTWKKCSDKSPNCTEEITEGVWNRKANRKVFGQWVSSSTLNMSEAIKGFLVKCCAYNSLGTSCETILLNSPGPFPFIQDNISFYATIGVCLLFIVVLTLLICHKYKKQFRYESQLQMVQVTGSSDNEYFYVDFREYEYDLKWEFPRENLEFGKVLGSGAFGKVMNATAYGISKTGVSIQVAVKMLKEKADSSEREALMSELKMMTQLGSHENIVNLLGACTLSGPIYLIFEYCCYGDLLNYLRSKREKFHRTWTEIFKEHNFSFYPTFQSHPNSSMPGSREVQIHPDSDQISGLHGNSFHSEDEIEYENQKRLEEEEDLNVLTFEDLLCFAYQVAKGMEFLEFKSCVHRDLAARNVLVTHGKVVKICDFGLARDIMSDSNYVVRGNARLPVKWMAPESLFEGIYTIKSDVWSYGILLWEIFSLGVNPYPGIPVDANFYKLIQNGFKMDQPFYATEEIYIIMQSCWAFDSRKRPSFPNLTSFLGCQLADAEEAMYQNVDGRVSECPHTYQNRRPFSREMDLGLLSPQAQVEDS

[4] = target: Fibroblast growth factor receptor 2 (Homo sapiens) (UniProt P21802); experiment: Inhibition of FGFR2 (unknown origin) at 0.19 uM relative to control
Fibroblast growth factor receptor 2 (Homo sapiens), sequence (P21802 22-821 limits assumed): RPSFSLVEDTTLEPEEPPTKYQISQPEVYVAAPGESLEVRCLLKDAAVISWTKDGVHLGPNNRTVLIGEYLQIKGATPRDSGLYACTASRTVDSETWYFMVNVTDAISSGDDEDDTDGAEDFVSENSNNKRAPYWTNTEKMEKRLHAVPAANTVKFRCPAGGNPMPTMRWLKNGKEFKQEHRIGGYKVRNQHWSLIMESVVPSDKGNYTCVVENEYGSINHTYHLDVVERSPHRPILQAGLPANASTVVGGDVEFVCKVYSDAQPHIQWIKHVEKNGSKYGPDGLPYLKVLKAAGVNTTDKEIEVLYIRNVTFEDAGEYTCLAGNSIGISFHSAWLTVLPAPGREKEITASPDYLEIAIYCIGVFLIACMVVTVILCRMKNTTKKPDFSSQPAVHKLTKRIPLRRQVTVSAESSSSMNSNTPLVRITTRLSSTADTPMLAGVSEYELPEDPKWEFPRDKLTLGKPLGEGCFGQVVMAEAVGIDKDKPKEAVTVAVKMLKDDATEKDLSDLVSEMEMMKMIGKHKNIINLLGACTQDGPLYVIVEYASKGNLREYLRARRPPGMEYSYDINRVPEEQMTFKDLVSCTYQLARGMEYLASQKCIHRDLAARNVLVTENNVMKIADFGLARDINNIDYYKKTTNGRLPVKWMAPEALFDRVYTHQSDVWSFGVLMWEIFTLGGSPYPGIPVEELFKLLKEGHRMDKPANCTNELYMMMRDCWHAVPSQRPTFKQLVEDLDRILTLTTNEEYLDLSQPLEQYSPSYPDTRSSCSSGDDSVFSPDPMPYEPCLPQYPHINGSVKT

[5] = target: NT-3 growth factor receptor (Homo sapiens) (UniProt Q16288); experiment: Inhibition of TRKC (unknown origin) at 0.19 uM relative to control
NT-3 growth factor receptor (Homo sapiens), sequence (Q16288 32-839 limits assumed): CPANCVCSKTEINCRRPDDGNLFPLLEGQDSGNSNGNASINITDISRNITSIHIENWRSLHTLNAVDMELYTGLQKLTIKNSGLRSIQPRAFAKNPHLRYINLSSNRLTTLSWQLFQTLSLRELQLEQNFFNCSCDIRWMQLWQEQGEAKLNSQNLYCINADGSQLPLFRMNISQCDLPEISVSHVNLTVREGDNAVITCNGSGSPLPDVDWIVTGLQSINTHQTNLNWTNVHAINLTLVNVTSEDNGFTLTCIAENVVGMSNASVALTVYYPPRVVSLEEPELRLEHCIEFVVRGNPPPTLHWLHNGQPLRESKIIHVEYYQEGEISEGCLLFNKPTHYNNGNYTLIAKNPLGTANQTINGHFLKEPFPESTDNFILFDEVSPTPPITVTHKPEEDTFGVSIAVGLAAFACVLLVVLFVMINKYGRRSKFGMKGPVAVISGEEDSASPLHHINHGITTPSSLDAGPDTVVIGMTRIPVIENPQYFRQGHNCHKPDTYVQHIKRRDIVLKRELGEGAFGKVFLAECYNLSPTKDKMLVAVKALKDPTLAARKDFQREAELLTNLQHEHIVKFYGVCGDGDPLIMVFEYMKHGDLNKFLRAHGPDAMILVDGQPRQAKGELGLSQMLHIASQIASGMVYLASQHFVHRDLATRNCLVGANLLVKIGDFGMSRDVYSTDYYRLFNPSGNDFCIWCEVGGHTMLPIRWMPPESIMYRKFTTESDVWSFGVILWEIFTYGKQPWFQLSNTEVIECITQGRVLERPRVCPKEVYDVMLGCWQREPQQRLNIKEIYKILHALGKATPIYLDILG

[6] = target: Phosphorylase b kinase gamma catalytic chain, skeletal muscle/heart isoform (Homo sapiens) (UniProt Q16816); experiment: Inhibition of PhKg1 (unknown origin) at 0.19 uM relative to control
Phosphorylase b kinase gamma catalytic chain, skeletal muscle/heart isoform (Homo sapiens), sequence (Q16816 whole entry, looked up, canonical isoform): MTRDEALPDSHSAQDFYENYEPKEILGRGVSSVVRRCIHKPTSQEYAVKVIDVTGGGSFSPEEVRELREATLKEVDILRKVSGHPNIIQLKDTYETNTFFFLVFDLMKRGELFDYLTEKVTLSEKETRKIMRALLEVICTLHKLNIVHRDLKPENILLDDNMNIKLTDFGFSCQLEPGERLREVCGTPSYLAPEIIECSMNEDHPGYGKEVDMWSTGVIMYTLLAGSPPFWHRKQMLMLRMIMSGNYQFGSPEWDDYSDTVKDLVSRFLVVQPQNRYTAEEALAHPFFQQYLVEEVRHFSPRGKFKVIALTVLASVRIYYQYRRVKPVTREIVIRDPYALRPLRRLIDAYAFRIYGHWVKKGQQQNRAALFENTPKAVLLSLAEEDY

[7] = target: Tyrosine-protein kinase Fyn (Homo sapiens) (UniProt P06241); experiment: Inhibition of FYN (unknown origin) at 0.164 uM relative to control
Tyrosine-protein kinase Fyn (Homo sapiens), sequence (P06241 2-537 limits assumed): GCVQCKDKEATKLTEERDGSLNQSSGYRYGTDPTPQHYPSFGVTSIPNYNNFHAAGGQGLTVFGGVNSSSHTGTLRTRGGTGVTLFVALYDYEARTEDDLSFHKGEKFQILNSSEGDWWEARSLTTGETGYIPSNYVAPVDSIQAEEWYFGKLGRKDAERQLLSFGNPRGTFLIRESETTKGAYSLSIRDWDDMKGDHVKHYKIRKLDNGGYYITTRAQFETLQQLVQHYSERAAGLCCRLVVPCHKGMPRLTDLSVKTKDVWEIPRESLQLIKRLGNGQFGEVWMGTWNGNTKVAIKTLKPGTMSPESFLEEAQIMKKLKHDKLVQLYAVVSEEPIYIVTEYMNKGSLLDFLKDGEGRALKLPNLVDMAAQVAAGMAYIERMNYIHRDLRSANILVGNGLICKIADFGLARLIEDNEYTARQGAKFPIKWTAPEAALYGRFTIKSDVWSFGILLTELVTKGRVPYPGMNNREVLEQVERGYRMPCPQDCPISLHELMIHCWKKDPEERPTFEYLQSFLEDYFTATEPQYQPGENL

[8] = Cmax in C57BL/6J mouse at 30 mg/kg, po by LC-MS/MS analysis; type: ADME, organism-based; parameters: dose 30 mg/kg, route oral; details: in vivo
Summary of the method: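 C57BL/6J mice received a single oral dose of 30 mg/kg as a suspension in 0.5% methylcellulose. Plasma Cmax and AUC are reported as the average of two animals.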

[9] = target: Casein kinase I isoform delta (Homo sapiens) (UniProt P48730); experiment: Inhibition of CK1-delta (unknown origin) at 0.164 uM relative to control
[10] = target: T2, MAP kinase-activated protein kinase 5 (Homo sapiens) (UniProt Q8IW41); experiment: Inhibition of PRAK (unknown origin) at 0.164 uM relative to control
T2 sequence (whole entry): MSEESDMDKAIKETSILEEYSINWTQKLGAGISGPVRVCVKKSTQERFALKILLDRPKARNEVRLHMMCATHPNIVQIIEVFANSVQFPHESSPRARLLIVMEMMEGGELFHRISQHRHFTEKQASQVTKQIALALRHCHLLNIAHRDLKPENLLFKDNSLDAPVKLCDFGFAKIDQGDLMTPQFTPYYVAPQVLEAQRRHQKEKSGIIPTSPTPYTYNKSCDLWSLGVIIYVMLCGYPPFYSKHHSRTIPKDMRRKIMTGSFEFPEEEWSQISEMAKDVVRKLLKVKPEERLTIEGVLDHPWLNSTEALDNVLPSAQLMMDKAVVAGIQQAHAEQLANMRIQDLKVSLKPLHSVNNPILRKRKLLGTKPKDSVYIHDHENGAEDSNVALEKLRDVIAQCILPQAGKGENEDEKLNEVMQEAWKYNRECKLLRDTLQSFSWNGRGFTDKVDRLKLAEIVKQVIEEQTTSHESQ

[11] = target: Tyrosine-protein kinase Blk (Homo sapiens) (UniProt P51451); experiment: Inhibition of BLK (unknown origin) at 0.164 uM relative to control
[12] = target: T3, Serine/threonine-protein kinase D1 (Homo sapiens) (UniProt Q15139); experiment: Inhibition of PKD1 (unknown origin) at 0.164 uM relative to control
T3 sequence (whole entry): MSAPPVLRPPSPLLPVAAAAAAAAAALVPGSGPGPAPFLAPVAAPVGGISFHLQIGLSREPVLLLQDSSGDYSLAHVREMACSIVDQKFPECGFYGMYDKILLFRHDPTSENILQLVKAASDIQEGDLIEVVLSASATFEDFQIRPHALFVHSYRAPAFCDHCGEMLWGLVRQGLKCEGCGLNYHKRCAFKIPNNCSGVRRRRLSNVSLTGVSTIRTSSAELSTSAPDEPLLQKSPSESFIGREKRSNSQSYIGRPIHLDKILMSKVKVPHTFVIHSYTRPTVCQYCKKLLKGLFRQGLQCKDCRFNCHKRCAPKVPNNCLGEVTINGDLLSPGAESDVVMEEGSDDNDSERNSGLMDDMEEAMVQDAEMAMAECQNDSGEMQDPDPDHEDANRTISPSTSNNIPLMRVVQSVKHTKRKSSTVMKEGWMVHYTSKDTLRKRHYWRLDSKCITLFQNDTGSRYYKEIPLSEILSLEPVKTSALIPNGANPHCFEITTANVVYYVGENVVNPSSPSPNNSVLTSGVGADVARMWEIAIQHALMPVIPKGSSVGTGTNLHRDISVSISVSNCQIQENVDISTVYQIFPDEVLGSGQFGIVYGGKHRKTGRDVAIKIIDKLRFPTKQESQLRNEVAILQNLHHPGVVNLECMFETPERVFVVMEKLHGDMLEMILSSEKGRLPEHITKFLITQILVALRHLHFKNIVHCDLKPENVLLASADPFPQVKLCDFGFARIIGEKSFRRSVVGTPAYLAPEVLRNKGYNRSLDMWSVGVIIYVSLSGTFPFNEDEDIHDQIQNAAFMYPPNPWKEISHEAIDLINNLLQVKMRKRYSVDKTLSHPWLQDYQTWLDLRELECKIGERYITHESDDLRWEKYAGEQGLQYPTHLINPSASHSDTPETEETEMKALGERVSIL

[13] = target: Serine/threonine-protein kinase D2 (Homo sapiens) (UniProt Q9BZL6); experiment: Inhibition of PKD2 (unknown origin) at 0.164 uM relative to control
Serine/threonine-protein kinase D2 (Homo sapiens), sequence (Q9BZL6 whole entry): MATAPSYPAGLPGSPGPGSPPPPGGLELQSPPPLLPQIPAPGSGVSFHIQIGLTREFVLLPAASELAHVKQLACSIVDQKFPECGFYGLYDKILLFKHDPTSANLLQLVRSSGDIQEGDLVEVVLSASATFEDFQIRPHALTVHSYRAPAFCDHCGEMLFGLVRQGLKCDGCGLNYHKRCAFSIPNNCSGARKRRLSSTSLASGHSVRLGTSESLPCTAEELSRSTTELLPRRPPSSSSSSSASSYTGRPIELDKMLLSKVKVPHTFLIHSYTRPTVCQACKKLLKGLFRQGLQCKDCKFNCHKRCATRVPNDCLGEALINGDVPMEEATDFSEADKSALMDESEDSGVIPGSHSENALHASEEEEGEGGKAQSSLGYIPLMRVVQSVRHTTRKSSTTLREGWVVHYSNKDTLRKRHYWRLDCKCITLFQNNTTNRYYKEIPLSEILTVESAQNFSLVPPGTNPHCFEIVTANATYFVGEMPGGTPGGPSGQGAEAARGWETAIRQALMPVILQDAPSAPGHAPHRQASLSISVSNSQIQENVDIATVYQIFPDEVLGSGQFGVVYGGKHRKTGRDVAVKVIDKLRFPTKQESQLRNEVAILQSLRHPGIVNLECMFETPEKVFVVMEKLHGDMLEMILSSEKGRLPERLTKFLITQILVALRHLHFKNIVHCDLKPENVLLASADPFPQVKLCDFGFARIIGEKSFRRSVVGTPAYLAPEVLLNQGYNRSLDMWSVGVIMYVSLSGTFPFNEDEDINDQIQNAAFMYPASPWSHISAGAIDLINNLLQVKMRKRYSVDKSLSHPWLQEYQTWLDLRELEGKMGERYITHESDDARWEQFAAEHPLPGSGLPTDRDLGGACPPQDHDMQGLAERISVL

[14] = target: MAP/microtubule affinity-regulating kinase 3 (Homo sapiens) (UniProt P27448); experiment: Inhibition of c-TAK1 (unknown origin) at 0.164 uM relative to control
[15] = target: Homeodomain-interacting protein kinase 1 (Homo sapiens) (UniProt Q86Z02); experiment: Inhibition of HIPK1 (unknown origin) at 0.164 uM relative to control
[16] = target: Cytoplasmic tyrosine-protein kinase BMX (Homo sapiens) (UniProt P51813); experiment: Inhibition of BMX (unknown origin) at 0.164 uM relative to control
Cytoplasmic tyrosine-protein kinase BMX (Homo sapiens), sequence (P51813 whole entry): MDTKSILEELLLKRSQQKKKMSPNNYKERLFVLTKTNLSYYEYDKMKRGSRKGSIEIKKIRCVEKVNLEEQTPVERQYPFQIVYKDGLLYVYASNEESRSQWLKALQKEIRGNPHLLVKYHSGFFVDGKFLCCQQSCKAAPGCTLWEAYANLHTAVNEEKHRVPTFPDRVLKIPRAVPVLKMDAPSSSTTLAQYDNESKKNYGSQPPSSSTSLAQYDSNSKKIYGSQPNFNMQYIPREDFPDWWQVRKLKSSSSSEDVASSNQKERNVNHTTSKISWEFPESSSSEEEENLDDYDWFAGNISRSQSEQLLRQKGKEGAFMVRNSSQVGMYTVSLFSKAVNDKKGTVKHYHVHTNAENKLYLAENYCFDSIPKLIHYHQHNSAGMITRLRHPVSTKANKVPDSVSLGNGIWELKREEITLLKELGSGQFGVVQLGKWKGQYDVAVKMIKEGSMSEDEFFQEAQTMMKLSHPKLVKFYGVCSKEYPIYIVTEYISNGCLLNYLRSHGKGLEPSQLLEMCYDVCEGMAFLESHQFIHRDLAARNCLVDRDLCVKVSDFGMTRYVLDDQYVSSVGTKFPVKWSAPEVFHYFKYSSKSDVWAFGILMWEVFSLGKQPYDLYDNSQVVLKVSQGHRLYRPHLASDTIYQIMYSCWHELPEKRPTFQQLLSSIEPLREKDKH

## Cc1n[nH]c(C)c1-c1ccc2c(NC(=O)c3ccc(N4CCN(C)CC4)cc3)n[nH]c2c1
[1]
  inhibition: -0.7%

## Cc1[nH]nc(C2CC2)c1-c1ccc2c(-c3ccc(N4CCN(C)CC4)nc3)n[nH]c2c1
[2]
  inhibition: 51%
[3]
  inhibition: 77.3%
[4]
  inhibition: 4%
[5]
  inhibition: 42%
[6]
  inhibition: 2%

## COC(=O)Nc1cc(-c2c(C3CC3)n[nH]c2C)cc2[nH]ncc12
[7]
  inhibition: 10.3%
[8]
  Cmax: 4940 ng/mL
[9]
  inhibition: 4.7%
[10]
  inhibition: 3.3%
[11]
  inhibition: 6.7%
[12]
  inhibition: -3%
[13]
  inhibition: 9.3%
[14]
  inhibition: 2%
[15]
  inhibition: 0%
[16]
  inhibition: 17.7%
